From ChEMBL document CHEMBL1155308, “Metallo-beta-lactamase inhibitory activity of phthalic acid derivatives” (Bioorg Med Chem Lett, 2009)

Assay: Inhibition of carbapenems-resistant Pseudomonas aeruginosa MSC15369 metallo-beta-lactamase IMP-1 expressed in Escherichia coli after 20 mins by spectrophotometry
In short: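 IMP-1 purified from cell extracts by Ni-NTA; 1.0 nM enzyme in 50 mM HEPES pH 7.5 with 100 µM ZnSO4 and 20 µg/ml BSA, preincubated with inhibitor 20 min at room temperature; nitrocefin substrate, initial velocity read at 490 nm; IC50 determined.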

Q: For `O=C(O)c1cccc(-c2cccc(O)c2)c1C(=O)O`, which IC50 is on record?
A: The IC50 was 1.75 µM.

Q: Which IC50 does the source give for `O=C(O)c1cccc(-c2ccc(O)cc2)c1C(=O)O` here?
A: The IC50 was 1.55 µM.

Q: With `O=C(O)c1cccc(CCCO)c1C(=O)O` as the compound, how does the IC50 read?
A: Its IC50 is 13.2 µM.

Q: Which IC50 does the source give for `CC(C)(C)c1ccc(C(=O)O)c(C(=O)O)c1` here?
A: Its IC50 is greater than 300 µM.

Q: With `Cc1cccc(C(=O)O)c1C(=O)O` as the compound, how does the IC50 read?
A: The IC50 was 160 µM.

Q: For `O=C(O)c1cccc(-c2ccccc2)c1C(=O)O`, which IC50 is on record?
A: The IC50 was 0.968 µM.

Q: With `O=C(O)c1cccc(-c2ccccc2O)c1C(=O)O` as the compound, how does the IC50 read?
A: The IC50 was 2.44 µM.

Q: Which IC50 does the source give for `O=C(O)c1cccc(-c2cccc(C(=O)O)c2C(=O)O)c1` here?
A: Its IC50 is 17.9 µM.

Q: Which IC50 does the source give for `CCCCc1ccc(C(=O)O)c(C(=O)O)c1C` here?
A: Its IC50 is 16 µM.

Q: Which IC50 does the source give for `CCCCc1ccc(C(=O)O)c(C(=O)O)c1` here?
A: The IC50 was 243 µM.

Q: Which IC50 does the source give for `Cc1ccc(C(=O)O)c(C(=O)O)c1` here?
A: Its IC50 is greater than 300 µM.

Q: For `O=C(O)c1ccc(-c2ccccc2)cc1C(=O)O`, which IC50 is on record?
A: Its IC50 is greater than 300 µM.

Q: Which IC50 does the source give for `O=C(O)c1ccc(-c2cccc(C(=O)O)c2C(=O)O)cc1` here?
A: Its IC50 is 2.25 µM.

Q: For `O=C(O)c1ccccc1-c1cccc(C(=O)O)c1C(=O)O`, which IC50 is on record?
A: Its IC50 is 207 µM.

Q: Which IC50 does the source give for `O=C(O)c1ccccc1C(=O)O` [PHTHALIC ACID] here?
A: The IC50 was greater than 100 µM.
